The values below come from ChEMBL document CHEMBL1156894, “Potent oxadiazole CGRP receptor antagonists for the potential treatment of migraine” (Bioorg Med Chem Lett, 2010).

Data set [1] has as its target T1, Calcitonin gene-related peptide type 1 receptor (Homo sapiens, UniProt O60894+Q16602). As to the kind of experiment: Antagonist activity at human recombinant CGRP receptor expressed in HEK293 cells assessed as inhibition of CGRP-stimulated increase of intracellular cAMP level in absence of human serum albumin. The format is functional, cell-based. The gist of the method: (§1)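 HEK 293 cells expressing human recombinant CGRP receptor; antagonism of CGRP-stimulated rise in intracellular cAMP measured, run with or without HSA; functional pKi (fpKi) derived. Values are means of two experiments unless otherwise footnoted.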

A short description of data set [2]: Aqueous solubility in fasted-state simulated intestinal fluid after 1 hr. Type of data set: physicochemical. The gist of the method:
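Compound amount dissolved in fasted-state simulated intestinal fluid, read at the 1 h time point.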

Data set [3] deals with T1, Calcitonin gene-related peptide type 1 receptor. As to the kind of experiment: Antagonist activity at human recombinant CGRP receptor expressed in HEK293 cells assessed as inhibition of CGRP-stimulated increase of intracellular cAMP level in presence of human serum albumin. The format is functional, cell-based. The gist of the method: as §1
Data set [4] in a line: Blood clearance in rat. Type of data set: ADME, organism-based.
A short description of data set [5]: Permeability across artificial membrane. Particulars: PAMPA; read-out: permeability. Type of data set: ADME. The gist of the method:
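In vitro artificial membrane permeability assay (PAMPA).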
Background: PAMPA measures passive passage across an artificial lipid membrane.

Data set [6] can be described thus: Clearance in rat at 1 mg/kg, iv. Type of data set: ADME, organism-based. Details: dose 1 mg/kg, route intravenous. Particulars: in vivo. An outline of the steps: (§2)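 Intravenous dose of 1 mg/kg in rat; clearance and half-life derived from the blood profile.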
The nature of data set [7]: Cmax in rat at 10 mg/kg, po in 1% methylcellulose. Type of data set: ADME, organism-based. Details: dose 10 mg/kg, route oral. Particulars: in vivo. The gist of the method: (§3)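 Oral dosing to rats at 10 mg/kg as a 2 mg/mL suspension in 1% (w/v) aqueous methylcellulose. Blood concentrations followed over about 6 h, giving Cmax, Tmax and dose-normalised AUC.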
In data set [8] the test system is Rattus norvegicus. Kind of data set: Dose normalized in rat at 10 mg/kg, po in 1% methylcellulose. Type of data set: ADME, organism-based. Set-up: dose 10 mg/kg, route oral. The conditions noted are these: in vivo. The gist of the method:
as §3

Data set [9] in a line: Bioavailability in rat at 10 mg/kg, po in 1% methylcellulose. Type of data set: ADME, organism-based. Particulars: in vivo.
The nature of data set [10]: Tmax in rat at 10 mg/kg, po in 1% methylcellulose. Type of data set: ADME, organism-based. Set-up: dose 10 mg/kg, route oral. The conditions noted are these: in vivo. The gist of the method:
as §3

Data set [11] is described as follows: Half life in rat at 1 mg/kg, iv. Type of data set: ADME, organism-based. Details: dose 1 mg/kg, route intravenous. Particulars: in vivo. An outline of the steps:
as §2

In data set [12] the test system is Rattus norvegicus. Kind of data set: Dose normalized AUC in rat at 10 mg/kg, po in 5% N-Methyl-2-pyrrolidone, 80% Poly(ethylene glycol400 diluted to volume with 20% vitamin E TPGS in water. Set-up: dose 10 mg/kg, route oral. The format is ADME, organism-based. The conditions noted are these: in vivo. The gist of the method: (§4)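 Rats given 10 mg/kg orally, formulated at 2 mg/mL in 5% NMP, 80% PEG400 made up to volume with 20% Vitamin E TPGS in water. Blood concentration-time profile followed over about 5 h per rat, giving Cmax, Tmax and dose-normalised AUC.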

A short description of data set [13]: Cmax in rat at 10 mg/kg, po in 5% N-Methyl-2-pyrrolidone, 80% Poly(ethylene glycol400 diluted to volume with 20% vitamin E TPGS in water. The format is ADME, organism-based. Details: dose 10 mg/kg, route oral. The conditions noted are these: in vivo. An outline of the steps:
as §4

A short description of data set [14]: Tmax in rat at 10 mg/kg, po in 5% N-Methyl-2-pyrrolidone, 80% Poly(ethylene glycol400 diluted to volume with 20% vitamin E TPGS in water. Type of data set: ADME, organism-based. The conditions noted are these: in vivo. Details: dose 10 mg/kg, route oral. The gist of the method: as §4
The nature of data set [15]: Bioavailability in rat at 10 mg/kg, po in 5% N-Methyl-2-pyrrolidone, 80% Poly(ethylene glycol400 diluted to volume with 20% vitamin E TPGS in water. The format is ADME, organism-based. The conditions noted are these: in vivo.
The subject of data set [16] is Rattus norvegicus. As to the kind of experiment: Liver blood flow in rat at 1 mg/kg, iv. Type of data set: ADME, organism-based. Set-up: dose 1 mg/kg, route intravenous. The conditions noted are these: in vivo.

In brackets after ≈: the same amount, converted by molar mass.

For orientation: Ki means the equilibrium dissociation constant of an inhibitor or competing ligand from its target. One may read the solubility as the dissolved amount per volume that the medium holds. Low readings indicate a poorly soluble substance, high ones a readily soluble substance. As a reminder, the clearance is the rate of elimination divided by the concentration. In general, Cmax refers to the highest concentration seen after dosing. In general, bioavailability refers to the share of a dose that reaches the circulation, judged against a reference dose that is usually intravenous. Read a high bioavailability as much systemic uptake. For orientation: Tmax means the time at which the peak concentration occurs. By half-life is commonly meant the time needed for the level to fall by half in the phase considered. A high value points to slow loss.

T1 sequence (Q16602 whole entry, one chain of several): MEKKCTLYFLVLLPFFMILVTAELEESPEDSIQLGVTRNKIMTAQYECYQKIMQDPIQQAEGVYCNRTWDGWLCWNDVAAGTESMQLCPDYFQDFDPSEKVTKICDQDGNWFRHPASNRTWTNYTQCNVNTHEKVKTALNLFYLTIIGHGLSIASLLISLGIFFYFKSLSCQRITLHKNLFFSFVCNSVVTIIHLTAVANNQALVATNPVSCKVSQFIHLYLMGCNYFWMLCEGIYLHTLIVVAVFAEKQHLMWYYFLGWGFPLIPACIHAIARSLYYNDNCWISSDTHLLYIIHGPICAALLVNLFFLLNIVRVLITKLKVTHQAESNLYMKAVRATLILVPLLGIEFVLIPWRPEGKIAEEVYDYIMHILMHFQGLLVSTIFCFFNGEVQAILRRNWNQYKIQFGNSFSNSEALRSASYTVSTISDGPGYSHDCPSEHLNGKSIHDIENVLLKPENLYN

Regarding `O=C(Cc1nnc(-c2cccc(Cl)c2)o1)N1CCC(n2c(=O)[nH]c3ncccc32)CC1`, in [1], the Ki was 316 nM.
Consider `Cc1cc(-c2nnc(CC(=O)N3CCC(n4c(=O)[nH]c5ncccc54)CC3)o2)cc(N2CCOCC2)c1`, for which the Ki in data set [1] was 6.31 nM.
For the compound `O=C(Cc1nnc(-c2ccc(Cl)c(Cl)c2)o1)N1CCC(n2c(=O)[nH]c3ncccc32)CC1`, in data set [1], the Ki was 251 nM.
On the same count and under the same terms, for `O=C(Cc1nnc(-c2cc(C(F)(F)F)cc(C(F)(F)F)c2)o1)N1CCC(n2c(=O)[nH]c3ncccc32)CC1` the value was 25.1 nM; for `O=C(Cc1nnc(-c2cc(F)cc(F)c2)o1)N1CCC(n2c(=O)[nH]c3ncccc32)CC1`, 126 nM.
Still for that read-out and setting: the figure for `COc1cc(Cl)cc(-c2nnc(CC(=O)N3CCC(n4c(=O)[nH]c5ncccc54)CC3)o2)c1` is 7.94 nM.
Turning to `O=C(Cc1nnc(-c2cc(Cl)cc(N3CCOCC3)c2)o1)N1CCC(n2c(=O)[nH]c3ncccc32)CC1`, the results for the Ki in data set [1] and in data set [3] were 6.31 nM and 126 nM, respectively. Further, the concentration in solution in data set [2] (solubility at 1 h) came to 40 µg/mL (≈ 76.3 µM). Besides, the clearance in [4] was found to be 70 mL/min/kg. Also, in [5], the Papp is 12 ×10⁻⁶ cm/s.
Regarding `O=C(Cc1nnc(-c2cc(Cl)ccc2Cl)o1)N1CCC(n2c(=O)[nH]c3ncccc32)CC1`, in [1], the Ki was 126 nM.
`COc1cc(OC)cc(-c2nnc(CC(=O)N3CCC(n4c(=O)[nH]c5ncccc54)CC3)o2)c1`: the Ki in data set [1] was 50.1 nM.
With `CN1CCN(c2cc(Cl)cc(-c3nnc(CC(=O)N4CCC(n5c(=O)[nH]c6ncccc65)CC4)o3)c2)CC1`, the Ki was 5.01 nM in data set [1] and 25.1 nM in [3]. The compound further returned a solubility at 1 h in data set [2] of 210 µg/mL (≈ 391 µM). In [4], this compound yielded a clearance of 72 mL/min/kg. For the same compound, the Papp in [5] is below 0.3 ×10⁻⁶ cm/s.
Consider `CN(C)CCOc1cc(Cl)cc(-c2nnc(CC(=O)N3CCC(N4CCc5ccccc5NC4=O)CC3)o2)c1`, for which the Ki in [1] was 12.6 nM; in data set [3], 15.8 nM. For the same compound, the clearance in data set [6] and in data set [4] was 50 mL/min/kg in each case. In addition, the peak level in [7] (Cmax) was 250 nM. For the same compound, in data set [2], the solubility at 1 h was 120 µg/mL (≈ 217 µM). This compound had an AUC in the data set with Rattus norvegicus [8] of 2.5 kg·min/L. Moreover, the bioavailability in data set [9] is 14%. In addition, the Papp in data set [5] came out at 18.5 ×10⁻⁶ cm/s. Besides, in data set [10], the Tmax came to 3 h. The compound also had a half-life in data set [11] of 1.9 h.
Turning to `O=C(Cc1nnc(-c2ccc(Cl)cc2)o1)N1CCC(n2c(=O)[nH]c3ncccc32)CC1`, the Ki in [1] is 1000 nM.
For `Cc1ccc(-c2cc(Cl)cc(-c3nnc(CC(=O)N4CCC(n5c(=O)[nH]c6ncccc65)CC4)o3)c2)cn1`, the figures for the Ki in data set [1] and in data set [3] were 2.51 nM and 126 nM, respectively. Further, in data set [2], the solubility at 1 h was below 1 µg/mL. Moreover, the Papp in data set [5] was determined as 22 ×10⁻⁶ cm/s.
As for `COc1ccc(-c2ccccc2)cc1CC(=O)N1CCC(n2c(=O)[nH]c3ncccc32)CC1`, the Ki in [1] was 2510 nM.
On the same count and under the same terms, for `O=C(Cc1nnc(-c2cc(Cl)cc(Br)c2)o1)N1CCC(n2c(=O)[nH]c3ncccc32)CC1` the value was 12.6 nM.
Same read-out and setting: for `O=C(Cc1nnc(-c2cc(Cl)cc(Cl)c2)o1)N1CCC(n2c(=O)[nH]c3ncccc32)CC1` the value was 15.8 nM.
Consider `CN(C)CCOc1cc(Cl)cc(-c2nnc(CC(=O)N3CCC(n4c(=O)[nH]c5ncccc54)CC3)o2)c1`, for which the Ki in [1] was 5.01 nM; in data set [3], 50.1 nM. This compound had a solubility at 1 h in data set [2] of 330 µg/mL (≈ 627 µM). In addition, the Papp in data set [5] is 1.2 ×10⁻⁶ cm/s.
With `O=C(Cc1nnc(-c2ccccc2Cl)o1)N1CCC(n2c(=O)[nH]c3ncccc32)CC1`, the Ki in data set [1] is 501 nM.
Regarding `O=C(Cc1nnc(-c2cc(F)cc(Cl)c2)o1)N1CCC(n2c(=O)[nH]c3ncccc32)CC1`, the Ki in [1] is 25.1 nM.
The same measure, in the same setting: for `O=C(Cc1nnc(-c2cc(-c3ccccc3)cc(N3CCOCC3)c2)o1)N1CCC(n2c(=O)[nH]c3ncccc32)CC1` the value was 200 nM.
Regarding `CN1CCC(c2cc(Cl)cc(-c3nnc(CC(=O)N4CCC(n5c(=O)[nH]c6ncccc65)CC4)o3)c2)CC1`, the Ki was 3.98 nM in [1] and 20 nM in [3]. In [2], this compound showed a solubility at 1 h of 531 µg/mL (≈ 991 µM). For the same compound, the Papp in data set [5] was 2.2 ×10⁻⁶ cm/s.
Take `O=C(Cc1nnc(-c2c(Cl)cccc2Cl)o1)N1CCC(n2c(=O)[nH]c3ncccc32)CC1`: the Ki in data set [1] was 794 nM.
For `Cc1ncc(-c2cc(Cl)cc(-c3nnc(CC(=O)N4CCC(n5c(=O)[nH]c6ncccc65)CC4)o3)c2)n1C`, the Ki was 1.58 nM in data set [1] and 100 nM in [3]. For the same compound, in data set [2], the concentration in solution (solubility at 1 h) came to 390 µg/mL (≈ 732 µM). Also, in [4], the clearance stood at 52 mL/min/kg. In addition, the Papp in data set [5] was below 0.3 ×10⁻⁶ cm/s.
As to `O=C(Cc1nnc(-c2cccc(Cl)c2Cl)o1)N1CCC(n2c(=O)[nH]c3ncccc32)CC1`, the Ki in data set [1] is 158 nM.
For `O=C(Cc1nnc(-c2cc(Cl)cc(C3CCN(CC(F)F)CC3)c2)o1)N1CCC(n2c(=O)[nH]c3ncccc32)CC1`, the Ki was 3.98 nM in data set [1] and 79.4 nM in data set [3]. Moreover, the solubility at 1 h in data set [2] is 10 µg/mL (≈ 17.1 µM). For the same compound, in [4], the clearance is 67 mL/min/kg. Further, in [5], the Papp is 20 ×10⁻⁶ cm/s.
Turning to `O=C(Cc1nnc(-c2ccccc2)o1)N1CCC(n2c(=O)[nH]c3ncccc32)CC1`, in data set [1], the Ki is 200 nM.
The same measure, in the same setting: the figure for `O=C(Cc1nnc(-c2cc(Cl)cc(-c3ccccc3)c2)o1)N1CCC(n2c(=O)[nH]c3ncccc32)CC1` is 2.51 nM.
On to `O=C(Cc1nnc(-c2cc(Cl)cc(C(F)(F)F)c2)o1)N1CCC(n2c(=O)[nH]c3ncccc32)CC1`, for which the Ki in [1] was 3.98 nM. The compound also displayed a clearance in data set [6] of 33 mL/min/kg. This compound also had an AUC in the data set on Rattus norvegicus [12] of 6.3 kg·min/L. In data set [13], this compound registered a Cmax of 700 nM. Also, in data set [14], the Tmax came out at 1.5 h. The compound also came in with a bioavailability in [15] of 20%. This compound also showed a half-life in data set [11] of 0.5 h. This compound showed an LBF in the data set with Rattus norvegicus [16] of 40%.
With `CCN1CCC(c2cc(Cl)cc(-c3nnc(CC(=O)N4CCC(n5c(=O)[nH]c6ncccc65)CC4)o3)c2)CC1`, the Ki in [1] was 3.16 nM; in [3], 15.8 nM. The compound further showed a solubility at 1 h in data set [2] of 565 µg/mL (≈ 1030 µM). In addition, the Papp in [5] is 0.5 ×10⁻⁶ cm/s.
As to `Cc1cc(C)cc(-c2nnc(CC(=O)N3CCC(n4c(=O)[nH]c5ncccc54)CC3)o2)c1`, the Ki in data set [1] was 25.1 nM.
